Converted amounts (≈) assume the structure as drawn.
Assays:
Cytomegalovirus [1] = experiment: Inhibitory activity against cytomegalovirus (CMV) AD 169 strain; format: functional, organism-based; conditions: Human betaherpesvirus 5
How it was run: (§1)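 HEL cell cultures, grown to confluence, received 100 CCID50 of virus. After 1 h adsorption, the inoculum was removed and the cultures were incubated with serial concentrations of compound (400, 200, 100, ... μg/mL).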

HEL = experiment: Compound was evaluated for inhibitory activity against varicella zoster virus thymidine kinase (VZV TK-) 07/1 strain; NA=not active; format: functional, cell-based, Homo sapiens
Human alphaherpesvirus 1 [2] = experiment: Inhibitory activity against herpes simplex virus type 1 (HSV-1) KOS strain; format: functional, organism-based
How it was run: (§2)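 Confluent E6SM cell cultures were inoculated with 100 CCID50 of virus and allowed 1 h for adsorption. Residual virus was then removed, and the cells were incubated with test compound at 400, 200, 100, ... μg/mL. Viral cytopathicity was scored once it reached completion in untreated infected controls.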

Human alphaherpesvirus 2 [3] = experiment: Inhibitory activity against herpes simplex virus type 2 (HSV-2) G strain; format: functional, organism-based; how it was run: as §2
[4] = system: Human immunodeficiency virus 1; experiment: Inhibitory activity of compound against human immunodeficiency virus type 1 (HIV-1) induced cytopathogenicity in MT-4 cells; format: functional, organism-based; conditions: Human immunodeficiency virus 1, MT4
How it was run: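 Human MT-4 cells (~4 × 10⁵ cells/mL) were infected with 100 CCID50 of HIV-1 (IIIB)/mL and seeded into wells containing compound dilutions. After 5 days at 37 °C, viable cells were counted by trypan blue exclusion in a blood cell counting chamber.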

Human alphaherpesvirus 1 [5] = experiment: Inhibitory activity against herpes simplex virus type 1 (HSV-1) McIntyre strain; format: functional, organism-based; how it was run: as §2
Human alphaherpesvirus 2 [6] = experiment: Inhibitory activity against herpes simplex virus type 2 (HSV-2) Lyons strain; format: functional, organism-based; how it was run: as §2
[7] = Inhibitory activity against murine sarcoma virus induced transformation of murine C3H/3T3 embryo fibroblasts; format: functional, Mus musculus
How it was run: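 Murine C3H/3T3 embryo fibroblasts were seeded at 5 × 10⁵ cells/mL. After 24 h they were infected with 80 focus-forming units of MSV for 90–120 min at 37 °C. The medium was then replaced with fresh medium containing various compound concentrations, and transformation was examined microscopically after 6 days.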

Human alphaherpesvirus 1 [8] = experiment: Inhibition of herpes simplex virus type 1 (HSV-1) F strain; format: functional, organism-based; how it was run: as §2
[9] = system: Human immunodeficiency virus 2; experiment: Inhibitory activity against human immunodeficiency virus type 2 (HIV-2) induced cytopathogenicity in MT-4 cells; format: functional, organism-based; conditions: Human immunodeficiency virus 2, MT4
Vaccinia virus [10] = experiment: Inhibitory activity against vaccinia virus (VV); format: functional, organism-based; conditions: Orthopoxvirus vaccinia
How it was run: (§3)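 Confluent E6SM cell cultures were inoculated with 100 CCID50 of virus and left for 1 h adsorption, then residual virus was removed. Cultures were incubated with test compound at serial concentrations (400, 200, 100, ... μg/mL). Virus-induced cytopathicity was scored once it reached completion in untreated infected control cultures.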

[11] = system: Human immunodeficiency virus 2; experiment: Inhibition of human immunodeficiency virus type 2 (HIV-2) induced cytopathogenicity in CEM cells; format: functional, organism-based; conditions: Human immunodeficiency virus 2, CCRF-CEM
[12] = Inhibitory activity against herpes simplex virus type 2 (HSV-2) 196 strain; format: functional; how it was run: as §2
Cytomegalovirus [13] = experiment: Inhibitory activity against cytomegalovirus (CMV) Davis strain; format: functional, organism-based; conditions: Human betaherpesvirus 5; how it was run: as §1
[14] = system: Human immunodeficiency virus 1; experiment: Inhibition of human immunodeficiency virus type 1 (HIV-1) induced cytopathogenicity in CEM cells; format: functional, organism-based; conditions: Human immunodeficiency virus 1, CCRF-CEM
How it was run: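 CEM cells (~3 × 10⁵ cells/mL) were infected with 100 CCID50 of HIV-1 (IIIB)/mL and plated with dilutions of compound. After 4 days at 37 °C, giant cell formation was assessed microscopically.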

Vaccinia virus [15] = experiment: Inhibitory activity against vaccinia virus (VV).; format: functional, organism-based, Orthopoxvirus vaccinia; how it was run: as §3
Human alphaherpesvirus 1 [16] = experiment: Inhibitory activity against herpes simplex virus type 1 thymidine kinase (HSV-1 TK-) VMW 1837 strain.
Human alphaherpesvirus 1 [17] = experiment: Inhibitory activity against herpes simplex virus type 1 (HSV-1) F strain; format: functional, organism-based; how it was run: as §2
Human alphaherpesvirus 2 [18] = experiment: Inhibitory activity against herpes simplex virus type 2 (HSV-2) G strain.; format: functional, organism-based; how it was run: as §2
Human alphaherpesvirus 1 [19] = experiment: Iactivity against herpes simplex virus type 1 (HSV-1) McIntyre strain.; format: functional, organism-based; how it was run: as §2
Human alphaherpesvirus 1 [20] = experiment: Inhibitory activity against herpes simplex virus type 1 (HSV-1) KOS strain.; format: functional, organism-based; how it was run: as §2
E6SM [21] = experiment: Inhibitory activity against herpes simplex virus type 2 (HSV-2) Lyons strain.; format: functional, cell-based, Homo sapiens; how it was run: as §2
Human alphaherpesvirus 2 [22] = experiment: Inhibitory activity against herpes simplex virus type 2 (HSV-2) 196 strain.; format: functional, organism-based; how it was run: as §2
E6SM [23] = experiment: Compound was evaluated for inhibitory activity against herpes simplex virus type 1 thymidine kinase (HSV-1 TK-) B2006 strain; NA=not active; format: functional, cell-based, Homo sapiens; how it was run: as §2

SMILES	EC50 (Cytomegalovirus [1]) [µg/mL]	EC50 (Human alphaherpesvirus 1 [2]) [µg/mL]	EC50 (Human alphaherpesvirus 2 [3]) [µg/mL]	EC50 [4] [µg/mL]	EC50 (Human alphaherpesvirus 1 [5]) [µg/mL]	EC50 (Human alphaherpesvirus 2 [6]) [µg/mL]	EC50 [7] [µg/mL]	EC50 (Human alphaherpesvirus 1 [8]) [µg/mL]	EC50 [9] [µg/mL]	EC50 (Vaccinia virus [10]) [µg/mL]	EC50 [11] [µg/mL]	EC50 [12] [µg/mL]	EC50 (Cytomegalovirus [13]) [µg/mL]	EC50 [14] [µg/mL]	EC50 (Human alphaherpesvirus 1 [16])	EC50 (Human alphaherpesvirus 1 [17])	EC50 (Human alphaherpesvirus 2 [18])	EC50 (Human alphaherpesvirus 1 [19])	EC50 (E6SM [21])	EC50 (Human alphaherpesvirus 2 [22])	other results
Nc1ncnc2c1ccn2CCOCP(=O)(O)O	> 50	200 (≈ 735 µM)	70 (≈ 257 µM)	7.56 (≈ 27.8 µM)	100 (≈ 367 µM)	100 (≈ 367 µM)	4.1 (≈ 15.1 µM)	150 (≈ 551 µM)	8.27 (≈ 30.4 µM)	150 (≈ 551 µM)	2.5 (≈ 9.18 µM)	200 (≈ 735 µM)	> 50	4 (≈ 14.7 µM)							EC50 (HEL): Not Active
Nc1nccc(OCCOCP(=O)(O)O)n1	> 100	> 200	> 200	> 100	300 (≈ 1200 µM)	300 (≈ 1200 µM)	2.33 (≈ 9.35 µM)	> 200	> 100			> 200	> 100								EC50 (Vaccinia virus [15]): Not Active
CC(C)OP(=O)(COCCn1cnc2c(N)nc(N)nc21)OC(C)C	2 (≈ 5.37 µM)	240 (≈ 645 µM)	> 400	> 100	89 (≈ 239 µM)	240 (≈ 645 µM)		240 (≈ 645 µM)				240 (≈ 645 µM)	2 (≈ 5.37 µM)	> 100							
CC(C)OP(=O)(COCCn1cnc2c(N)nc(Cl)nc21)OC(C)C	0.65 (≈ 1.66 µM)			> 20			> 100						0.7 (≈ 1.79 µM)		Not Active	Not Active	Not Active	Not Active	Not Active	Not Active	EC50 (HEL): Not Active; EC50 (Vaccinia virus [15]): Not Active; EC50 (Human alphaherpesvirus 1 [20]): Not Active
Nc1ncc2ncn(CCOCP(=O)(O)O)c2n1	> 100	70 (≈ 256 µM)	400 (≈ 1460 µM)	40.9 (≈ 150 µM)	20 (≈ 73.2 µM)	70 (≈ 256 µM)	0.1 (≈ 0.366 µM)	20 (≈ 73.2 µM)	50 (≈ 183 µM)			150 (≈ 549 µM)	> 100								EC50 (Vaccinia virus [15]): Not Active
Nc1nc(Cl)nc2c1ncn2CCOCP(=O)(O)O	88 (≈ 286 µM)			> 100			18.2 (≈ 59.2 µM)		> 100	> 40			85 (≈ 276 µM)		Not Active	Not Active	Not Active	Not Active	Not Active	Not Active	EC50 (Human alphaherpesvirus 1 [20]): Not Active
CC(C)OP(=O)(COCCn1cnc2c(Cl)nc(N)nc21)OC(C)C	40 (≈ 102 µM)			> 100			> 100		> 100				10 (≈ 25.5 µM)		Not Active	Not Active	Not Active	Not Active	Not Active	Not Active	EC50 (Vaccinia virus [15]): Not Active; EC50 (Human alphaherpesvirus 1 [20]): Not Active
Nc1cnn(CCOCP(=O)(O)O)c(=O)n1	> 100			> 100			> 100		> 100				> 100		Not Active	Not Active	Not Active	Not Active	Not Active	Not Active	EC50 (Human alphaherpesvirus 1 [20]): Not Active
CC(C)CCCCCOP(=O)(O)COCCn1cnc2c(O)nc(N)nc21	> 50	240 (≈ 598 µM)	240 (≈ 598 µM)	> 100	240 (≈ 598 µM)	240 (≈ 598 µM)		240 (≈ 598 µM)	> 100			240 (≈ 598 µM)	> 50								
CCOP(=O)(O)COCCn1cnc2c(O)nc(N)nc21	0.15 (≈ 0.473 µM)	2 (≈ 6.3 µM)	0.7 (≈ 2.21 µM)	2.6 (≈ 8.2 µM)	2 (≈ 6.3 µM)	2 (≈ 6.3 µM)	0.24 (≈ 0.757 µM)	2 (≈ 6.3 µM)		20 (≈ 63 µM)		2 (≈ 6.3 µM)	0.15 (≈ 0.473 µM)								
Nc1nc(O)c2c(ncn2CCOCP(=O)(O)O)n1	> 50	300 (≈ 1040 µM)	300 (≈ 1040 µM)		150 (≈ 519 µM)	> 400	96 (≈ 332 µM)	200 (≈ 692 µM)		> 400	> 100	200 (≈ 692 µM)	> 50	> 100							EC50 (HEL): Not Active
CC(C)OP(=O)(COCCn1cnc2nc(N)nc(O)c21)OC(C)C	> 50	> 200	> 200		> 200	> 200	> 200	> 200		> 200	> 100	> 200	> 50	> 100							EC50 (HEL): Not Active
Nc1cc2c(ncn2CCOCP(=O)(O)O)c(O)n1	2 (≈ 6.94 µM)	4.5 (≈ 15.6 µM)	12 (≈ 41.6 µM)	> 20	4 (≈ 13.9 µM)	7 (≈ 24.3 µM)	2.9 (≈ 10.1 µM)	7 (≈ 24.3 µM)	> 20	150 (≈ 520 µM)		7 (≈ 24.3 µM)	1.5 (≈ 5.2 µM)								
Nc1cc2c(ncn2CCOCP(=O)(O)O)c(N)n1	> 50	150 (≈ 522 µM)	70 (≈ 244 µM)	51 (≈ 178 µM)	100 (≈ 348 µM)	70 (≈ 244 µM)	144 (≈ 501 µM)	70 (≈ 244 µM)	78.5 (≈ 273 µM)	150 (≈ 522 µM)	16 (≈ 55.7 µM)	100 (≈ 348 µM)	> 50	30 (≈ 104 µM)							
Nc1nccc2c1ncn2CCOCP(=O)(O)O	70 (≈ 257 µM)			> 200			> 100						400 (≈ 1470 µM)		Not Active	Not Active	Not Active	Not Active	Not Active	Not Active	EC50 (Vaccinia virus [15]): Not Active; EC50 (Human alphaherpesvirus 1 [20]): Not Active; EC50 (E6SM [23]): Not Active
Nc1ccn(CCOCP(=O)(O)O)c(=O)c1	100 (≈ 403 µM)			> 100			> 100		> 100	> 40			> 100		Not Active	Not Active	Not Active	Not Active	Not Active	Not Active	EC50 (Human alphaherpesvirus 1 [20]): Not Active
Nc1nc(=O)ccn1CCOCP(=O)(O)O	> 100	> 400		> 100			> 100		> 100				> 100		Not Active	Not Active	Not Active	Not Active	Not Active	Not Active	
Nc1nc(S)c2c(ncn2CCOCP(=O)(O)O)n1	> 50	> 100	> 100	> 100			31 (≈ 102 µM)		> 100	> 100	> 100		> 50	> 100							
Nc1nc2c(ncn2CCOCP(=O)(O)O)c(=O)[nH]1 [GS-438]				> 0.2			0.0006 (≈ 0.00207 µM)		> 0.2		0.03 (≈ 0.104 µM)										
Nc1nc(N)c2ncn(CCOCP(=O)(O)O)c2n1 [PMEDAP]	10 (≈ 34.7 µM)	2 (≈ 6.94 µM)	0.2 (≈ 0.694 µM)	2.67 (≈ 9.26 µM)	2 (≈ 6.94 µM)	0.07 (≈ 0.243 µM)	0.6 (≈ 2.08 µM)	2 (≈ 6.94 µM)		20 (≈ 69.4 µM)		0.07 (≈ 0.243 µM)	10 (≈ 34.7 µM)								

— ChEMBL document CHEMBL1132160, “Structure-antiviral activity relationship in the series of pyrimidine and purine N-[2-(2-phosphonomethoxy)ethyl] nucleotide analogues. 1. Derivatives substituted at the carbon atoms of the base” (J Med Chem, 1999)
